Source: article PMC2190579 (The Journal of Cell Biology, 2001)

How the values were obtained:
[1] = molecular target: P2Y1R (wild-type) (Meleagris gallopavo, UniProt P49652); assay: Calcium mobilization; assay type: cell-based, turkey; conditions: read-out: EC50 (for Ca^2+ mobilization); 1321N1 cells; mean ± SEM (n = 3)
[2] = molecular target: P2Y1R (D^116 ↦ E) (Meleagris gallopavo, UniProt P49652, D105E); assay: Calcium mobilization; assay type: cell-based, turkey; conditions: read-out: EC50 (for Ca^2+ mobilization); 1321N1 cells; mean ± SEM (n = 3)
[3] = molecular target: P2Y1R (D^121 ↦ E) (Meleagris gallopavo, UniProt P49652, D110E); assay: Calcium mobilization; assay type: cell-based, turkey; conditions: read-out: EC50 (for Ca^2+ mobilization); 1321N1 cells; mean ± SEM (n = 3)
[4] = molecular target: P2Y1R (F^119 ↦ R) (Meleagris gallopavo, UniProt P49652, F108R); assay: Calcium mobilization; assay type: cell-based, turkey; conditions: read-out: EC50 (for Ca^2+ mobilization); 1321N1 cells; mean ± SEM (n = 3)
[5] = system: P2Y2R (wild-type); assay: Calcium mobilization; assay type: cell-based, human
[6] = system: wild-type P2Y2R; assay: FAK phosphorylation in 1321N1 transfectants; assay type: cell-based, human
[7] = system: wild-type P2Y2R; assay: ERK1/2 phosphorylation in 1321N1 transfectants; assay type: cell-based, human
How it was run: (§1)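 1321N1 astrocytoma cells stably expressing HA-tagged P2Y2R (retroviral pLXSN, G418-selected) were grown to 80% confluence and serum-starved 24 h at 37°C. They were preincubated 30 min with buffer or 10 μM BAPTA-AM, then given 100 μM UTP. Lysates were run on 7.5% SDS-PAGE and immunoblotted for phospho-p42/p44 ERK1/2. Chemiluminescence was quantitated and normalised by reprobing for total ERK1/2.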

[8] = system: wild-type P2Y2R; assay: IP assay; assay type: cell-based, human; conditions: overnight treatment with peptide; not shown
How it was run: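 Wild-type P2Y2R 1321N1 transfectants were labelled 24 h with 2 μCi [3H]inositol (20 Ci/mmol) in serum-free, inositol-free DME. Cells were washed and held 30 min at 37°C in 30 mM LiCl buffer, then stimulated 10 min with UTP. Extraction used ice-cold 10% perchloric acid with neutralisation. Inositol phosphates were separated on Dowex columns and counted by liquid scintillation.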

[9] = system: K562 erythroleukemia cells; assay: Ligand-coated bead-binding assay; assay type: cell-based, human; conditions: number of beads bound per 100 cells; 1 h at 37°C; mean ± SEM
[10] = molecular target: P2Y2R (D^97 ↦ E), RGE mutant (Homo sapiens, UniProt P41231, D97E); assay: Calcium mobilization; assay type: cell-based; conditions: 1321N1 cells
[11] = system: RGE mutant P2Y2R; assay: FAK phosphorylation in 1321N1 transfectants; assay type: cell-based, human; conditions: 1 mM UTP after 30 min preincubation with 10 μM BAPTA-AM
How it was run: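 Serum-starved (24 h, 37°C) 1321N1 cells stably expressing HA-tagged P2Y2R constructs were preincubated 30 min with buffer or 10 μM BAPTA-AM, then stimulated with 1 mM UTP. Cells were lysed in RIPA buffer and FAK was immunoprecipitated. Tyrosine phosphorylation was detected by anti-phosphotyrosine immunoblot after 7.5% SDS-PAGE, with chemiluminescence read-out. Three to six experiments.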

[12] = system: RGE mutant P2Y2R; assay: ERK1/2 phosphorylation in 1321N1 transfectants; assay type: cell-based, human; conditions: 100 μM UTP after 30 min preincubation with 10 μM BAPTA-AM
How it was run: as §1

[13] = molecular target: αVβ3 integrin (human (endogenous in K562)) (UniProt P06756); assay: ligand-coated bead binding to cells
[14] = molecular target: αVβ5 integrin (human (endogenous in K562)) (UniProt P06756); assay: ligand-coated bead binding to cells
[15] = system: K562 cells; assay: Fluorescence-activated cell sorting of integrin surface expression; assay type: cell-based, human; conditions: overnight treatment with 100 nM PDBu
[16] = overnight (18 h) with 100 μM peptide, 1 μM UTP 5 min
[17] = shorter incubation periods than overnight, not shown
[18] = overnight (18 h) with 100 μM peptide, 10 nM UTP 5 min

P2Y2R (D^97 ↦ E), RGE mutant, sequence (P41231 whole entry D97E): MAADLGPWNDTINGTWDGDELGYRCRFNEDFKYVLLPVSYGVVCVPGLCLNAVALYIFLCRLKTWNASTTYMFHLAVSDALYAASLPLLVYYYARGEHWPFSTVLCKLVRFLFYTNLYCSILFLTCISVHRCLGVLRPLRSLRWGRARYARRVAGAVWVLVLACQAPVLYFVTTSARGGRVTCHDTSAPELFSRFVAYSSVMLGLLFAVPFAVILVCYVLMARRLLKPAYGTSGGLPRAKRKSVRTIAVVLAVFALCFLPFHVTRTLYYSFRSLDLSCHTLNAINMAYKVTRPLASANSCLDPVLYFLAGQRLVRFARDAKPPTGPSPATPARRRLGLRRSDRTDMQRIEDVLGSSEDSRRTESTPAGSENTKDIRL
P2Y1R (F^119 ↦ R), sequence (P49652 whole entry F108R): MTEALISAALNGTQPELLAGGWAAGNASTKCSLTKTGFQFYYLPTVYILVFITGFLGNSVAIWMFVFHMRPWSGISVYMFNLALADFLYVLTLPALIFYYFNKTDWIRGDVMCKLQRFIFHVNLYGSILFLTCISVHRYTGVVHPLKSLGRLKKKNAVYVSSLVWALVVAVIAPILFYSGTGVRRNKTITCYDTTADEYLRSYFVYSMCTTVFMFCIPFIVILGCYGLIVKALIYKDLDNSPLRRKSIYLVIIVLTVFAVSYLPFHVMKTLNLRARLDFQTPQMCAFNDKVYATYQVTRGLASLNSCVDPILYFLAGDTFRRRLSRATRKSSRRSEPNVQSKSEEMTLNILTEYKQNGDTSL
P2Y1R (D^116 ↦ E), sequence (P49652 whole entry D105E): as the sequence (P49652 whole entry F108R) above, with D105E, R108F counted along it
αVβ3 integrin (human (endogenous in K562)), sequence (P06756 31-1048, chain 1 of 2): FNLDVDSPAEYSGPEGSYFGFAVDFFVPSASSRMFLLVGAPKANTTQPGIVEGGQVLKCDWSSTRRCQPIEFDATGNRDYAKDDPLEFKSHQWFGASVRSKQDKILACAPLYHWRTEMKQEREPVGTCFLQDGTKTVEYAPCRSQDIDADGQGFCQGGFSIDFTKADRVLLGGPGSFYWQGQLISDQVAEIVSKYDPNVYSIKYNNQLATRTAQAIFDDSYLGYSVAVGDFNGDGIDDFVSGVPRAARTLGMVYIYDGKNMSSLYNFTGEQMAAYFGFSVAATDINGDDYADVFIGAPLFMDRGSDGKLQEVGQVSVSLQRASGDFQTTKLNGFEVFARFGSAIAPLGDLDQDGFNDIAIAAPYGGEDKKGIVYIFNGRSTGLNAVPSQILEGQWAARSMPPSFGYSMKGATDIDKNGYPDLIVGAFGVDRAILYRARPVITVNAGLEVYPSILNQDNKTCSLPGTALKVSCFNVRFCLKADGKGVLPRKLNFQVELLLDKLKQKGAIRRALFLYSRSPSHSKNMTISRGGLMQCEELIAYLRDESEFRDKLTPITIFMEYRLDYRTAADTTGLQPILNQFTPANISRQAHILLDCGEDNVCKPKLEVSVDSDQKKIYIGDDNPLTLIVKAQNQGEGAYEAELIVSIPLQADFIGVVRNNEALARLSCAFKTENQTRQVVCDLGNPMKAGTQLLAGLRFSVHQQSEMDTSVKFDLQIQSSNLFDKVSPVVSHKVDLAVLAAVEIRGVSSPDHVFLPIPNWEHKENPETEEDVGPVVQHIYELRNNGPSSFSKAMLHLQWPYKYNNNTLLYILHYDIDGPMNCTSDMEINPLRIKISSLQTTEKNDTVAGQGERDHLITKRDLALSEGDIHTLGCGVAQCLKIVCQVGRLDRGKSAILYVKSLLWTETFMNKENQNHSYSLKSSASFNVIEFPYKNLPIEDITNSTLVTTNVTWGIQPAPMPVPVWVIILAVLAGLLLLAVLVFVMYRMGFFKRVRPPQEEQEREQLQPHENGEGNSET
αVβ3 integrin (human (endogenous in K562)), sequence (P05106 27-788, chain 2 of 2, further chain): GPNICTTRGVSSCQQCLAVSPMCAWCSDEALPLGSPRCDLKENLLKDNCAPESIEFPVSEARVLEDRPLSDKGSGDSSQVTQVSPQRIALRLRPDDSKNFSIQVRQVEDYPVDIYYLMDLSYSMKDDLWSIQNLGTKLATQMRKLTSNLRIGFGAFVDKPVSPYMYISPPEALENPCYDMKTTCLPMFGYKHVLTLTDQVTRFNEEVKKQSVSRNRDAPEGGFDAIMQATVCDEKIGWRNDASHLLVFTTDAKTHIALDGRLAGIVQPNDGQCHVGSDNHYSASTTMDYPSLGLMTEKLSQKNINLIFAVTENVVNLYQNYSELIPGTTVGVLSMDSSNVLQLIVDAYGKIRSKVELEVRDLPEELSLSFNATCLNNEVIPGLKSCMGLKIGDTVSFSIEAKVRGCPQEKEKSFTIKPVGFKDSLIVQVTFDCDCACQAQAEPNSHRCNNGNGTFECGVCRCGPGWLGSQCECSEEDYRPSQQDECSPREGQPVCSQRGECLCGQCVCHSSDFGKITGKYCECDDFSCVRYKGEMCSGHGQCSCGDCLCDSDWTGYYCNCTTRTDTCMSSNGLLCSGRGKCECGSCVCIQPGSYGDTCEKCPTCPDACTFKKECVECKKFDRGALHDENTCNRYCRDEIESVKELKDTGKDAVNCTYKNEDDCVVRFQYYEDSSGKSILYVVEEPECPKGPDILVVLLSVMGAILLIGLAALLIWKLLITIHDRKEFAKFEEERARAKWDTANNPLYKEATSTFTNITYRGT
αVβ5 integrin (human (endogenous in K562)), sequence (P06756 31-1048, chain 1 of 2): as the sequence (P06756 31-1048, chain 1 of 2) above
αVβ5 integrin (human (endogenous in K562)), sequence (P18084 24-799, chain 2 of 2, further chain): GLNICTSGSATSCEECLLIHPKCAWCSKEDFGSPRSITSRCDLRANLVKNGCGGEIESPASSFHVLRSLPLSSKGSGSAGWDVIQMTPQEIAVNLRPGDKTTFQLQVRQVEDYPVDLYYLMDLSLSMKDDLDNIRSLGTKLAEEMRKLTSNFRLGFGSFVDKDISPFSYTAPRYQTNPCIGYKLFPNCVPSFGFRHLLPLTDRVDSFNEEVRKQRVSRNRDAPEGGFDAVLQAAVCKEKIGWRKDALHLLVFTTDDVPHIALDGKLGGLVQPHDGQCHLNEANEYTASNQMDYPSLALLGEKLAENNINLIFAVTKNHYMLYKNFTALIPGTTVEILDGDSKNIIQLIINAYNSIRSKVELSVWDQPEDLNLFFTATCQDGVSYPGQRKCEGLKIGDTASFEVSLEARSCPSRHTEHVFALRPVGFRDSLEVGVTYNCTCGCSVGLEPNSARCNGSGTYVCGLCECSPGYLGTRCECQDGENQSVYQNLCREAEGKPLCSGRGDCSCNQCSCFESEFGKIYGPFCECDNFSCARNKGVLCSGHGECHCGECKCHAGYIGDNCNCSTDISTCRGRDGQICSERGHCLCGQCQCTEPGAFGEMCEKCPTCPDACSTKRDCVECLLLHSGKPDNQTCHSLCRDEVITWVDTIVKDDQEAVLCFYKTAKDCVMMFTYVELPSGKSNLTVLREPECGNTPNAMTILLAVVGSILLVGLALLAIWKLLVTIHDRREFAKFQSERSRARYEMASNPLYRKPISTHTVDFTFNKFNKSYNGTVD
P2Y1R (wild-type), sequence (P49652 whole entry): as the sequence (P49652 whole entry F108R) above, with R108F counted along it
P2Y1R (D^121 ↦ E), sequence (P49652 whole entry D110E): as the sequence (P49652 whole entry F108R) above, with R108F, D110E counted along it

`Nc1ncnc2c1ncn2[C@@H]1O[C@H](COP(=O)(O)OP(=O)(O)O)[C@@H](O)[C@H]1O` [ADP] was tested, and the EC50 [1] was 60 ± 10 nM, the EC50 [2] was 60 ± 10 nM and the EC50 [3] was 80 ± 10 nM. It also gave an EC50 [4] of 2020 ± 270 nM.

In the case of RGDS, the “Effect on P2Y2R-mediated Ca^2+ mobilization” value ([5]; overnight treatment with peptide, not shown) is reported as “not inhibited”, the “Effect on P2Y2R-mediated FAK phosphorylation” value [6, 16] is reported as “inhibited” and the “Effect on P2Y2R-mediated FAK phosphorylation” value [6, 17] is reported as “did not cause inhibition”. The “Effect on P2Y2R-mediated ERK1/2 phosphorylation” value [7, 18] was “inhibited”, the “Effect on P2Y2R-mediated ERK1/2 phosphorylation” value [7, 17] was “did not cause inhibition” and the “Effect on P2Y2R-mediated IP formation” value [8] was “not inhibited”.

With fibronectin the “AI (adhesion index) of ligand-coated beads bound to K562 cells” value [9] was 318 ± 14.

For pertussis toxin, the “Inhibition of Ca^2+ mobilization” value ([5]; 200 ng/ml PTX overnight, 1 μM UTP, 1321N1 cells) was 30% and the “Effect on Ca^2+ mobilization” value ([10]; 200 ng/ml PTX overnight, 100 μM UTP) was “insensitive”.

Molecule `Nc1ncnc2c1ncn2[C@@H]1O[C@H](COP(=O)(O)OP(=O)(O)OP(=O)(O)O)[C@@H](O)[C@H]1O` [ATP] has an EC50 ([5]; read-out: EC50 (for Ca^2+ mobilization), 1321N1 cells, mean ± SEM (n = 3)) of 850 ± 130 nM and an EC50 ([10]; read-out: EC50 (for Ca^2+ mobilization), mean ± SEM (n = 3)) of 785 ± 125 µM.

`O=C(O)CN(CC(=O)O)c1ccccc1OCCOc1ccccc1N(CC(=O)O)CC(=O)O` [BAPTA, 1,2-bis(2-aminophenoxy)ethane-N,N,N′,N′-tetraacetic acid] was tested, and the “Effect on UTP-induced FAK phosphorylation” value ([6]; 1 mM UTP after 30 min preincubation with 10 μM BAPTA-AM) was “inhibited”, the “Effect on UTP-induced FAK phosphorylation” value [11] was “inhibited” and the “Effect on UTP-induced ERK1/2 phosphorylation” value ([7]; 100 μM UTP after 30 min preincubation with 10 μM BAPTA-AM) was “partially inhibited”. For the same molecule, the “Effect on UTP-induced ERK1/2 phosphorylation” value [12] was “not affected”.

In the case of RGES, the “Effect on P2Y2R-mediated FAK phosphorylation” value [6, 16] is reported as “no effect” and the “Effect on P2Y2R-mediated ERK1/2 phosphorylation” value [7, 18] is reported as “no effect”.

With human vitronectin (ligand) the adhesion index (AI, beads bound per 100 K562 cells) (beads bound per 100 cells) [13] was 300 and the adhesion index (AI, beads bound per 100 K562 cells) (beads bound per 100 cells) [14] was 300.

`CCCC(=O)O[C@@H]1[C@@H](C)[C@@]2(O)[C@@H](C=C(CO)C[C@]3(O)C(=O)C(C)=C[C@@H]23)[C@@H]2C(C)(C)[C@]12OC(=O)CCC` [PDBu, phorbol dibutyrate] was tested, and the “Fluorescence intensity or percentage of cells stained by antiintegrin antibodies (α5, αVβ5, β3)” value [15] was “did not increase”.

B1: vitronectin: human vitronectin purchased from Calbiochem, coated on latex beads (protein, UniProt P04004 20-478, looked up)
Vitronectin: DQESCKGRCTEGFNVDKKCQCDELCSYYQSCCTDYTAECKPQVTRGDVFTMPEDEYTVYDDGEEKNNATVHEQVGGPSLTSDLQAQSKGNPEQTPVLKPEEEAPAPEVGASKPEGIDSRPETLHPGRPQPPAEEELCSGKPFDAFTDLKNGSLFAFRGQYCYELDEKAVRPGYPKLIRDVWGIEGPIDAAFTRINCQGKTYLFKGSQYWRFEDGVLDPDYPRNISDGFDGIPDNVDAALALPAHSYSGRERVYFFKGKQYWEYQFQHQPSQEECEGSSLSAVFEHFAMMQRDSWEDIFELLFWGRTSAGTRQPQFISRDWHGVPGQVDAAMAGRIYISGMAPRPSLAKKQRFRHRNRKGYRSQRGHSRGRNQNSRRPSRATWLSLFSSEESNLGANNYDDYRMDWLVPATCEPIQSVFFFSGDKYYRVNLRTRRVDTVDPPYPRSIAQYWLGCPAPGHL
modifications: coated on latex beads
B1 was tested, and the “AI (adhesion index) of ligand-coated beads bound to K562 cells” value [9] was 300 ± 28.
